ChEMBL document CHEMBL4043093, “2-Oxo-3, 4-dihydropyrimido[4, 5-d]pyrimidinyl derivatives as new irreversible pan fibroblast growth factor receptor (FGFR) inhibitors” (Eur J Med Chem, 2017)

Legend:
[1] = molecular target: Serine/threonine-protein kinase LATS2 (Homo sapiens) (UniProt Q9NRM7); test: Inhibition of wild-type human partial length LATS2 (Q641 to V1088 residues) expressed in HEK293 cells assessed as residual activity at 1000 nM after 30 mins by Kinomescan method relative to control; format: cell-based
[2] = molecular target: Interleukin-1 receptor-associated kinase 3 (Homo sapiens) (UniProt Q9Y616); test: Inhibition of wild-type human partial length IRAK3 (V147 to E596 residues) expressed in Escherichia coli BL21 assessed as residual activity at 1000 nM after 30 mins by Kinomescan method relative to control
[3] = molecular target: Serine/threonine-protein kinase PAK 4 (Homo sapiens) (UniProt O96013); test: Inhibition of wild-type human partial length PAK4 (Q144 to R438 residues) expressed in Escherichia coli BL21 assessed as residual activity at 1000 nM after 30 mins by Kinomescan method relative to control
[4] = molecular target: Myosin light chain kinase, smooth muscle (Homo sapiens) (UniProt Q15746); test: Inhibition of wild-type human full length MYLK (M854 to E1845 residues) expressed in HEK293 cells assessed as residual activity at 1000 nM after 30 mins by Kinomescan method relative to control; format: cell-based
Method in brief: (§1)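 Single-concentration screen at 1 µM across a 456-kinase KINOMEscan panel. The read-out is Percent Control for each kinase.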

[5] = molecular target: Tyrosine-protein kinase receptor UFO (Homo sapiens) (UniProt P30530); test: Inhibition of wild-type human partial length AXL (R497 to Y821 residues) expressed in Escherichia coli BL21 assessed as residual activity at 1000 nM after 30 mins by Kinomescan method relative to control
[6] = molecular target: Serine/threonine-protein kinase STK11 (Homo sapiens) (UniProt Q15831); test: Inhibition of wild-type human full length LKB1 (M1 to Q433 residues) expressed in Escherichia coli BL21 assessed as residual activity at 1000 nM after 30 mins by Kinomescan method relative to control; method in brief: as §1
[7] = system: Leucine-rich repeat serine/threonine-protein kinase 2 (Homo sapiens), Q5S007 [G2019S]; test: Inhibition of human partial length LRRK2 G2019S mutant (H970 to E2527 residues) expressed in HEK293 cells assessed as residual activity at 1000 nM after 30 mins by Kinomescan method relative to control; format: cell-based
Method in brief: (§2)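 KINOMEscan binding panel of 456 kinases, with the test compound at a single concentration of 1 µM. Read-out is Percent Control.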

[8] = molecular target: Serine/threonine-protein kinase RIO3 (Homo sapiens) (UniProt O14730); test: Inhibition of wild-type human full length RIOK3 (M1 to E519 residues) expressed in Escherichia coli BL21 assessed as residual activity at 1000 nM after 30 mins by Kinomescan method relative to control
[9] = molecular target: Mitogen-activated protein kinase kinase kinase 4 (Homo sapiens) (UniProt Q9Y6R4); test: Inhibition of wild-type human partial length MAP3K4 (G1319 to E1608 residues) expressed in Escherichia coli BL21 assessed as residual activity at 1000 nM after 30 mins by Kinomescan method relative to control
[10] = molecular target: MAP/microtubule affinity-regulating kinase 3 (Homo sapiens) (UniProt P27448); test: Inhibition of wild-type human full length MARK3 (M1 to L729 residues) expressed in Escherichia coli BL21 assessed as residual activity at 1000 nM after 30 mins by Kinomescan method relative to control; method in brief: as §1
[11] = molecular target: Tyrosine-protein kinase Fgr (Homo sapiens) (UniProt P09769); test: Inhibition of wild-type human partial length FGR (L233 to T529 residues) expressed in Escherichia coli BL21 assessed as residual activity at 1000 nM after 30 mins by Kinomescan method relative to control
[12] = molecular target: Myotonin-protein kinase (Homo sapiens) (UniProt Q09013); test: Inhibition of wild-type human partial length DMPK (V47 to V415 residues) expressed in Escherichia coli BL21 assessed as residual activity at 1000 nM after 30 mins by Kinomescan method relative to control
[13] = molecular target: Cyclin-dependent kinase 3 (Homo sapiens) (UniProt Q00526); test: Inhibition of wild-type human full length CDK3 (M1 to H305 residues) expressed in Escherichia coli BL21 assessed as residual activity at 1000 nM after 30 mins by Kinomescan method relative to control
Method in brief: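 Single-point screen at a fixed 1 µM, run within a 456-kinase DiscoveRx KINOMEscan panel. Each kinase's read-out is Percent Control, i.e. signal relative to a control without compound. Hits were scored by a Percent Control < 35 cut-off, and an S(35) selectivity score was calculated across the non-mutant kinases.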

[14] = molecular target: Ribosomal protein S6 kinase alpha-3 (Homo sapiens) (UniProt P51812); test: Inhibition of wild-type human partial length N-terminal RSK3 kinase domain 1 (M1 to Q385 residues) expressed in Escherichia coli BL21 assessed as residual activity at 1000 nM after 30 mins by Kinomescan method relative to control
[15] = molecular target: Protein kinase C eta type (Homo sapiens) (UniProt P24723); test: Inhibition of wild-type human partial length PRKCH (S324 to P683 residues) expressed in Escherichia coli BL21 assessed as residual activity at 1000 nM after 30 mins by Kinomescan method relative to control
[16] = system: Receptor-type tyrosine-protein kinase FLT3 (Homo sapiens), P36888 [D835V]; test: Inhibition of human partial length FLT3 D835V mutant (V592 to Y969 residues) expressed in Escherichia coli BL21 assessed as residual activity at 1000 nM after 30 mins by Kinomescan method relative to control; method in brief: as §2
[17] = molecular target: Proto-oncogene tyrosine-protein kinase ROS (Homo sapiens) (UniProt P08922); test: Inhibition of wild-type human partial length ROS1 (A1921 to N2240 residues) expressed in Escherichia coli BL21 assessed as residual activity at 1000 nM after 30 mins by Kinomescan method relative to control
[18] = system: Receptor-type tyrosine-protein kinase FLT3 (Homo sapiens), P36888 [D835Y]; test: Inhibition of human partial length FLT3 D835Y mutant (Q580 to Y969 residues) expressed in Escherichia coli BL21 assessed as residual activity at 1000 nM after 30 mins by Kinomescan method relative to control; method in brief: as §2
[19] = molecular target: Mitogen-activated protein kinase kinase kinase 1 (Homo sapiens) (UniProt Q13233); test: Inhibition of wild-type human partial length MAP3K1 (L1202 to W1512 residues) expressed in HEK293 cells assessed as residual activity at 1000 nM after 30 mins by Kinomescan method relative to control; format: cell-based
[20] = molecular target: Calcium/calmodulin-dependent protein kinase kinase 2 (Homo sapiens) (UniProt Q96RR4); test: Inhibition of wild-type human partial length CAMKK2 (D65 to V471 residues) expressed in Escherichia coli BL21 assessed as residual activity at 1000 nM after 30 mins by Kinomescan method relative to control
[21] = molecular target: Tyrosine-protein kinase ITK/TSK (Homo sapiens) (UniProt Q08881); test: Inhibition of wild-type human partial length ITK (R335 to L620 residues) expressed in Escherichia coli BL21 assessed as residual activity at 1000 nM after 30 mins by Kinomescan method relative to control

Chain of Tyrosine-protein kinase Fgr (Homo sapiens) (P09769 2-529 limits assumed): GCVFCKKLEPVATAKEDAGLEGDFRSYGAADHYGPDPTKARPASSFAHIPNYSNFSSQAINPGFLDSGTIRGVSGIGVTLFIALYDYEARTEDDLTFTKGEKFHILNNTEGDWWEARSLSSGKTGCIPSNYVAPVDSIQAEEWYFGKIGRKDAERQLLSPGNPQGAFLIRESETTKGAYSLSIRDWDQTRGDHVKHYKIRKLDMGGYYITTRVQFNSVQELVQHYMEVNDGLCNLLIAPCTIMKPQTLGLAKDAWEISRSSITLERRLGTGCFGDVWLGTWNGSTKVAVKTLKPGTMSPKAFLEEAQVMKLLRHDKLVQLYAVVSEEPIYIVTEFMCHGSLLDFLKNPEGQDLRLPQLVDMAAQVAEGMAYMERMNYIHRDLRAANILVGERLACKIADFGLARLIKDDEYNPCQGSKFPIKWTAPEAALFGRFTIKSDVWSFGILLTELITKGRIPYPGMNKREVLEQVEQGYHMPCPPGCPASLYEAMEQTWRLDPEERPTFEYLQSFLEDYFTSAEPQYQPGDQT
Chain of Serine/threonine-protein kinase STK11 (Homo sapiens) (Q15831 whole entry, the tested form may be a part): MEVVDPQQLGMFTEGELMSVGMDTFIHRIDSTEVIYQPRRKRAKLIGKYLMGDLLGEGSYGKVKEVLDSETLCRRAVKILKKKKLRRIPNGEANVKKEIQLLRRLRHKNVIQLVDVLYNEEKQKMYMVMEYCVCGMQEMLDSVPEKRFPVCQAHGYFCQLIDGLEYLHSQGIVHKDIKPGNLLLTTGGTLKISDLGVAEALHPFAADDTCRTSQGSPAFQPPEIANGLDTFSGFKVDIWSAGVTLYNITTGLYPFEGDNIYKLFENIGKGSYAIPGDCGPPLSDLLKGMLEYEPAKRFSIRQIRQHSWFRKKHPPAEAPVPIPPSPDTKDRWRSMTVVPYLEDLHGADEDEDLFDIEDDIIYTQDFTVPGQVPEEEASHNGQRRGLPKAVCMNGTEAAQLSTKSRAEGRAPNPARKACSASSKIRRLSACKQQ
Chain of Mitogen-activated protein kinase kinase kinase 1 (Homo sapiens) (Q13233 whole entry, the tested form may be a part): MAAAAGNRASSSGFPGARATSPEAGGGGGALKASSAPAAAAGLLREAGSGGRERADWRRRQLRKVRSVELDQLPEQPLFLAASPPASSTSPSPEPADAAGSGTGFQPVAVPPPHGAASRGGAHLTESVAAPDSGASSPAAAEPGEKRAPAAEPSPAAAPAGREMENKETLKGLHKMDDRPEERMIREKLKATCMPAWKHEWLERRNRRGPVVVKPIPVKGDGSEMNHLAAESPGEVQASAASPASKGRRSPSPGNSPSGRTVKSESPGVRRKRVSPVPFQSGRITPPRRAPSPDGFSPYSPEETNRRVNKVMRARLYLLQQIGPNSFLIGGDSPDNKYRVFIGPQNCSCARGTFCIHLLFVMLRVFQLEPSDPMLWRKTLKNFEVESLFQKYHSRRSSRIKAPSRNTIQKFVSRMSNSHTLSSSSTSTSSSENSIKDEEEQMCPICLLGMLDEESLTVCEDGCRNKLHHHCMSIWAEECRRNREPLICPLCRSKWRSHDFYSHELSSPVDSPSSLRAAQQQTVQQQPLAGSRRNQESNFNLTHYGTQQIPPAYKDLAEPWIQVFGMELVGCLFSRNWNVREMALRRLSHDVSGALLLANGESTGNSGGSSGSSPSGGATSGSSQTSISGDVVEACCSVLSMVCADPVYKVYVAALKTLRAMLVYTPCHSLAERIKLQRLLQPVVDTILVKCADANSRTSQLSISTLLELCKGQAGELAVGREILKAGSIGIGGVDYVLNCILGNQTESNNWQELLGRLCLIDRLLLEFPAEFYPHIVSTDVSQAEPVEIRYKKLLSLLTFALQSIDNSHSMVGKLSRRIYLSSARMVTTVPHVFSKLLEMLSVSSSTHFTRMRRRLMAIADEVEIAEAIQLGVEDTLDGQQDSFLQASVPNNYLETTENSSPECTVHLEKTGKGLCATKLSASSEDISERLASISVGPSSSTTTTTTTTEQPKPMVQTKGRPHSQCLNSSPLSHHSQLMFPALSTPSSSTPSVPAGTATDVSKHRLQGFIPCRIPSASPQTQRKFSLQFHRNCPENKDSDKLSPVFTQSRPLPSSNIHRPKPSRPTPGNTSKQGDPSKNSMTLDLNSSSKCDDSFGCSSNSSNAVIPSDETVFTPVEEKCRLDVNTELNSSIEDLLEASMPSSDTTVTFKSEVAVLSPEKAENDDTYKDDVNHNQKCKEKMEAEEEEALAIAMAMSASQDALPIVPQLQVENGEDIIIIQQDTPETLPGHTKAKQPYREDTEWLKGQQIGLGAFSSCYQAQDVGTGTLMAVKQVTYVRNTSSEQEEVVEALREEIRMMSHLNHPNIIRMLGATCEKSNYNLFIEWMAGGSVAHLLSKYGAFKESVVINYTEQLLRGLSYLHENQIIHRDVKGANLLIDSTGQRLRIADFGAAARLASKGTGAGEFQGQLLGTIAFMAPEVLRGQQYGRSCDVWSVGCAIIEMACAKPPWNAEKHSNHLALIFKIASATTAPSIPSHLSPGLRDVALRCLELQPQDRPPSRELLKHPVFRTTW
Chain of Mitogen-activated protein kinase kinase kinase 4 (Homo sapiens) (Q9Y6R4 whole entry, the tested form may be a part): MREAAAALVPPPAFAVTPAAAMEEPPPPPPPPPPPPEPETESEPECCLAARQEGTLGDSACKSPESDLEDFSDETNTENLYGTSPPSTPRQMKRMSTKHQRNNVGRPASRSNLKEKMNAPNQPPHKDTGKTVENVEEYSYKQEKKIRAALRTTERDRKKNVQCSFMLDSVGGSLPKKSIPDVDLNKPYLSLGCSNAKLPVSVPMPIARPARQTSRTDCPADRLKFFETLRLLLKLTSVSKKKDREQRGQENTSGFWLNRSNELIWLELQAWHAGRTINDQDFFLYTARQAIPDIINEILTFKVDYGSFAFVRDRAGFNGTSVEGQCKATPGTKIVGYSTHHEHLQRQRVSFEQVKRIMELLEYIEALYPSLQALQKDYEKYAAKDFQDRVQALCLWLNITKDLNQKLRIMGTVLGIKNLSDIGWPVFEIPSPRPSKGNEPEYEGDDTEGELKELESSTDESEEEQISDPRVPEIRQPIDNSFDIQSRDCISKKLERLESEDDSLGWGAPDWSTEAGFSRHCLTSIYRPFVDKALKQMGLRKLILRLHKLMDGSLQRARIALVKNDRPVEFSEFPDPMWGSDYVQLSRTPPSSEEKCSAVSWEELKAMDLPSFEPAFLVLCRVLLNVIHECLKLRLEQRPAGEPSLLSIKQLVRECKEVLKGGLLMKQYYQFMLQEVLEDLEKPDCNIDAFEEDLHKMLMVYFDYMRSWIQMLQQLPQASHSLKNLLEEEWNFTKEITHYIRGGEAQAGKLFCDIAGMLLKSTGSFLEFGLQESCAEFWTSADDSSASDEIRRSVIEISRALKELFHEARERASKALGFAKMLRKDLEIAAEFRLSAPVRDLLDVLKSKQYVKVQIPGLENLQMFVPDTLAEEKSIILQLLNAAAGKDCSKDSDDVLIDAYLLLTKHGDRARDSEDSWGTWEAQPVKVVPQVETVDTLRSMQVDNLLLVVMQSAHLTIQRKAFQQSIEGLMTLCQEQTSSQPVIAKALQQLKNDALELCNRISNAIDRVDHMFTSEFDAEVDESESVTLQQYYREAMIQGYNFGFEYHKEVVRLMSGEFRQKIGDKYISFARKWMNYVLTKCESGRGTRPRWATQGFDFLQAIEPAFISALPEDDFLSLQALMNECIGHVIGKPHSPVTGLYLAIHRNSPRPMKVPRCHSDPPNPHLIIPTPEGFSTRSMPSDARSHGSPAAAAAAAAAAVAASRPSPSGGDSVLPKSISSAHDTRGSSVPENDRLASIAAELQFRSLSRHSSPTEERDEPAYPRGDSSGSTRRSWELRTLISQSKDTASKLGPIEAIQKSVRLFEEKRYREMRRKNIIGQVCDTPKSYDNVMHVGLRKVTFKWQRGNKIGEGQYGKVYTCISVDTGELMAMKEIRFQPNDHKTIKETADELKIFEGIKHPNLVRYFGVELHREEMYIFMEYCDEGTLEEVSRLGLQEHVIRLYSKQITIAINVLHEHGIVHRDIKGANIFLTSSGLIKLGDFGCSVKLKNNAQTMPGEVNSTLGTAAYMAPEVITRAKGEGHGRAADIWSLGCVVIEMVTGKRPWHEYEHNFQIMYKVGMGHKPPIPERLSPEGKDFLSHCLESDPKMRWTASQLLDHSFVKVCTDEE
Chain of Calcium/calmodulin-dependent protein kinase kinase 2 (Homo sapiens) (Q96RR4 2-588 limits assumed): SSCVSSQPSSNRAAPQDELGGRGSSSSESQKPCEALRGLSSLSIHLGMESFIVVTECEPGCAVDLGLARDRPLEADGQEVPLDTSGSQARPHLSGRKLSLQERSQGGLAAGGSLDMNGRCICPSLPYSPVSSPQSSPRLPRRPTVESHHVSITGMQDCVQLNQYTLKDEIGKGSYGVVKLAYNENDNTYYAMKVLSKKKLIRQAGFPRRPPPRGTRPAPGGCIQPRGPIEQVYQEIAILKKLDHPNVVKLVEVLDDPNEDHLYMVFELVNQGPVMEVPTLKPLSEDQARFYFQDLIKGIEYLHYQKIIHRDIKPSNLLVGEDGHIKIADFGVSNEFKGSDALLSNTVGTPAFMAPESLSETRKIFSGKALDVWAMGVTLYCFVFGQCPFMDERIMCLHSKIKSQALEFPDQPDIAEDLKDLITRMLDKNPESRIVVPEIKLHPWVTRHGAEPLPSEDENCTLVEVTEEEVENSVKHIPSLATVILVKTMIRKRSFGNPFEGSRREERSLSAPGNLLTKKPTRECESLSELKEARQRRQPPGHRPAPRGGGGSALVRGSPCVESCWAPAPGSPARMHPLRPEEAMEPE
Chain of Cyclin-dependent kinase 3 (Homo sapiens) (Q00526 whole entry, looked up, the tested form may be a part): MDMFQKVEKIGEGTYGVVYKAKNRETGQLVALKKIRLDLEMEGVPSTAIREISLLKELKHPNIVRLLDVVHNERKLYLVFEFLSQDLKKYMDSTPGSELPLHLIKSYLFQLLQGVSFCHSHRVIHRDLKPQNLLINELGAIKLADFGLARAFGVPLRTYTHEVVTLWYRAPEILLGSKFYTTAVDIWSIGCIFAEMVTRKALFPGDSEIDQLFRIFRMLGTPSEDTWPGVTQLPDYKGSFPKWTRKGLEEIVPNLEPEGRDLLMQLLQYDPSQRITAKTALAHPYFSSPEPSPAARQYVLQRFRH

## COc1cc(OC)c(Cl)c(N2Cc3cnc(Nc4ccc(F)cc4)nc3N(C3CCN(C(=O)/C=C/CN(C)C)CC3)C2=O)c1Cl
[1]
  Activity: 100%
[2]
  Activity: 100%
[3]
  Activity: 100%
[4]
  Activity: 100%
[5]
  Activity: 92%
[6]
  Activity: 100%
[7]
  Activity: 98%
[8]
  Activity: 97%
[9]
  Activity: 46%
[10]
  Activity: 99%
[11]
  Activity: 19%
[12]
  Activity: 100%
[13]
  Activity: 97%
[14]
  Activity: 97%
[15]
  Activity: 91%
[16]
  Activity: 80%
[17]
  Activity: 95%
[18]
  Activity: 83%
[19]
  Activity: 100%
[20]
  Activity: 99%
[21]
  Activity: 100%
